Test results taken from publication PMC11402745 (Heliyon, 2024).
Read-outs that look alike come from different tables or passages of the source.

Experiments:
[1] = system: Staphylococcus aureus TISTR746; experiment: Agar disc diffusion, S. aureus; format: cell-based; settings: S. aureus TISTR 746; extracts 500 mg/mL on disc; 37 °C, 24 h
Procedure, shortened: (§1)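 Bacteria suspended in 0.85 % saline to McFarland 0.5 (1.5 × 10^8 CFU/mL) and swabbed onto Mueller–Hinton agar. Sterile paper discs loaded with 10 μL of 500 mg/mL extract. Chloramphenicol positive control, DMSO negative control. Plates incubated aerobically at 37 °C for 24 h. Inhibition zones measured in mm with calipers; three independent experiments, mean ± SEM.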

[2] = system: Escherichia coli TISTR1984; experiment: Agar disc diffusion, E. coli; format: cell-based; settings: E. coli TISTR 1984; extracts 500 mg/mL on disc; 37 °C, 24 h
Procedure, shortened: as §1

[3] = DPPH free radical scavenging assay; settings: at 1 mg/mL
Procedure, shortened: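 Test compound mixed with 150 μM DPPH reagent, shaken immediately, then held 30 min in the dark at room temperature. Absorbance read at 520 nm. Trolox served as standard and positive control. Three independent experiments, mean ± SEM, one-way ANOVA vs diluent control.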

[4] = ABTS free radical scavenging assay; settings: at 0.5 mg/mL
Procedure, shortened: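 Free-radical scavenging measured by mixing ABTS working solution with test compound, then incubating 10 min in the dark at room temperature. Absorbance read at 734 nm. Trolox served as standard and positive control. Three independent experiments, mean ± SEM, one-way ANOVA vs diluent control.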

MDA-MB-231 cells [5] = experiment: MTT cell viability, MDA-MB-231; format: cell-based, human; settings: MDA-MB-231, MTT
Procedure, shortened: (§2)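 Cells grown in DMEM/10 % FBS at 37 °C, 5 % CO2, seeded at 5 × 10^3 cells/well and left 24 h. Exposed to extracts (0–400 µg/mL) or cisplatin (0–400 µM) for 24, 48 or 72 h. MTT added for 2 h at 37 °C, formazan dissolved in DMSO, OD read at 570 nm. % viability and IC50 derived; three independent experiments, mean ± SEM.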

HEK293T cells = experiment: MTT cell viability, HEK293T; format: cell-based, human
Procedure, shortened: as §2

MCF-7 cells [6] = experiment: MTT cell viability, MCF-7; format: cell-based, human; settings: MCF-7, MTT
Procedure, shortened: as §2

MCF10A cells = experiment: MTT cell viability, MCF10A; format: cell-based, human
Procedure, shortened: as §2

MCF-7 cells [7] = experiment: Clonogenic cell survival assay, MCF-7; format: cell-based, human; settings: cisplatin 100 μM, 24 h, p < 0.05 vs control
Procedure, shortened: (§3)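 Cells grown in DMEM/10 % FBS at 37 °C, 5 % CO2, seeded at 2 × 10^5 cells/well and left 24 h. Test compound or cisplatin added for 24 h. Cells trypsinised and reseeded at 1 × 10^3 cells/well without drug for 8–10 days. Fixed in cold methanol 45 min, stained with 0.5 % crystal violet 45 min. Colonies counted by light microscopy as % of untreated control; n = 3, one-way ANOVA.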

MDA-MB-231 cells [8] = experiment: Clonogenic cell survival assay, MDA-MB-231; format: cell-based, human; settings: cisplatin 100 μM, 24 h, p < 0.0001 vs control
Procedure, shortened: as §3

RAW264.7 cells = experiment: MTT cell viability, RAW264.7; format: cell-based, mouse; settings: RAW cells, 24 h, compared to untreated cells
Procedure, shortened: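 RAW264.7 macrophages grown in DMEM/10 % FBS at 37 °C, 5 % CO2. Exposed 24 h to dexamethasone (0–100 μM) or LPS (0–100 ng/mL). Viability expressed relative to untreated cells.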

## O=C(N[C@H](CO)[C@H](O)c1ccc([N+](=O)[O-])cc1)C(Cl)Cl [CHL, Chloramphenicol]
[1]
  ZOI: 29.75 ± 1.77 mm
[2]
  ZOI: 29.75 ± 0.35 mm

## Cc1c(C)c2c(c(C)c1O)CCC(C)(C(=O)O)O2 (centres unmarked) [Trolox]
[3]
  DPPH radical inhibition rate: 98.02 ± 0.21%
[4]
  ABTS radical inhibition rate: 69.92 ± 3.08%

## N.N.[Cl][Pt][Cl] [cisplatin]
MDA-MB-231 cells [5]; read-out: IC50 for 24 h, 24 h
  IC50: 46.7 ± 2.89 µM
MDA-MB-231 cells [5]; read-out: IC50 for 48 h, 48 h
  IC50: 44.7 ± 2.86 µM
MDA-MB-231 cells [5]; read-out: IC50 for 72 h, 72 h
  IC50: 33.3 ± 2.64 µM
HEK293T cells; read-out: IC50 for 24 h, 24 h
  IC50: 62.3 ± 3.1 µM
HEK293T cells; read-out: IC50 for 48 h, 48 h
  IC50: 11.6 ± 1.3 µM
HEK293T cells; read-out: IC50 for 72 h, 72 h
  IC50: 3.25 ± 0.88 µM
MCF-7 cells [6]; read-out: IC50 for 24 h, 24 h
  IC50: 73.8 ± 3.24 µM
MCF-7 cells [6]; read-out: IC50 for 48 h, 48 h
  IC50: 41.5 ± 2.8 µM
MCF-7 cells [6]; read-out: IC50 for 72 h, 72 h
  IC50: 32.9 ± 2.63 µM
MCF10A cells; read-out: IC50 for 24 h, 24 h
  IC50: 74.3 ± 3.24 µM
MCF10A cells; read-out: IC50 for 48 h, 48 h
  IC50: 37.2 ± 2.72 µM
MCF10A cells; read-out: IC50 for 72 h, 72 h
  IC50: 26.2 ± 1.66 µM
MCF-7 cells [7]
  colony formation: significantly decreased
MDA-MB-231 cells [8]
  colony formation: significantly decreased

## C[C@@H]1C[C@H]2[C@@H]3CCC4=CC(=O)C=C[C@]4(C)[C@@]3(F)[C@@H](O)C[C@]2(C)[C@@]1(O)C(=O)CO [dexamethasone]
RAW264.7 cells; dexamethasone at 0–12.50 μM
  cell viability: unchanged

## lipopolysaccharide [LPS]
RAW264.7 cells; LPS at 0–12.5 ng/mL
  cell viability: unchanged
